Test results published in ChEMBL document CHEMBL3352487, “Synthesis, antibacterial activity, and biological evaluation of formyl hydroxyamino derivatives as novel potent peptide deformylase inhibitors against drug-resistant bacteria” (Eur J Med Chem, 2014).
Converted amounts (≈) assume the structure as drawn.

What was measured:
Type in all cases: functional
Staphylococcus aureus [1] = assay: Antimicrobial activity against Staphylococcus aureus isolate MN 1255 after 24 hrs by broth microdilution method; conditions: isolate MN 1255, 24 h
How it was run: (§1)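 Broth microdilution following NCCLS M7-A4; ATCC strains and clinical isolates from a provincial hospital.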

Staphylococcus aureus [2] = assay: Antimicrobial activity against Staphylococcus aureus isolate 934324 after 24 hrs by broth microdilution method; conditions: isolate 934324, 24 h; how it was run: as §1
Streptococcus pneumoniae = assay: Antimicrobial activity against Streptococcus pneumoniae 1629 after 24 hrs by broth microdilution method; conditions: Streptococcus pneumoniae, 1629, 24 h; how it was run: as §1
Haemophilus influenzae = assay: Antimicrobial activity against Haemophilus influenzae H128 after 24 hrs by broth microdilution method; conditions: H128, 24 h; how it was run: as §1

SMILES: CCCC[C@H](CN(O)C=O)C(=O)N1CC=C[C@H]1C(=O)Nc1ccc(F)c[n+]1[O-]
- MIC (Staphylococcus aureus [1]): 0.25 µg/mL (≈ 0.634 µM)
- MIC (Staphylococcus aureus [2]): 1 µg/mL (≈ 2.54 µM)
- MIC (Streptococcus pneumoniae): 1 µg/mL (≈ 2.54 µM)
- MIC (Haemophilus influenzae): 2 µg/mL (≈ 5.07 µM)
